Measurements from ChEMBL document CHEMBL4196148, “Antibacterial Prenylated Isoflavonoids from the Stems of Millettia extensa” (2018).
In brackets after ≈: the same amount, converted by molar mass. Activity calls are given as the source filed them. No cut-off for these calls is given here.

Columns and labels:
Bacillus subtilis [1] = assay: Antibacterial activity against Bacillus subtilis TISTR 008 by 2-fold serial dilution method; assay type: functional, Bacillus spizizenii
Outline: (§1)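 MICs determined following Clinical and Laboratory Standards Institute recommendations, reported in μg/mL.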

Staphylococcus aureus [2] = assay: Antibacterial activity against Staphylococcus aureus TISTR 1466 by 2-fold serial dilution method; assay type: functional; outline: as §1
[3] = test system: Staphylococcus epidermidis; assay: Antibacterial activity against Staphylococcus epidermidis ATCC 12228 by 2-fold serial dilution method; assay type: functional; outline: as §1
Salmonella typhimurium = assay: Antibacterial activity against Salmonella typhimurium TISTR 781 by 2-fold serial dilution method; assay type: functional, Salmonella enterica subsp. enterica serovar Typhimurium; outline: as §1
Pseudomonas aeruginosa = assay: Antibacterial activity against Pseudomonas aeruginosa TISTR 292 by 2-fold serial dilution method; assay type: functional; outline: as §1
Staphylococcus aureus [4] = assay: Antibacterial activity against Staphylococcus aureus TISTR 1466 at >128 ug/ml by 2-fold serial dilution method; assay type: functional, organism-based; outline: as §1
[5] = test system: Staphylococcus epidermidis; assay: Antibacterial activity against Staphylococcus epidermidis ATCC 12228 at >128 ug/ml by 2-fold serial dilution method; assay type: functional, organism-based; outline: as §1
Bacillus subtilis [6] = assay: Antibacterial activity against Bacillus subtilis TISTR 008 at >128 ug/ml by 2-fold serial dilution method; assay type: functional, organism-based; details: Bacillus spizizenii; outline: as §1

Row | Compound | MIC (Bacillus subtilis [1]) | MIC (Staphylococcus aureus [2]) | MIC [3] | MIC (Salmonella typhimurium; Salmonella enterica) | MIC (Pseudomonas aeruginosa) | Activity (Staphylococcus aureus [4]) | Activity [5] | Activity (Bacillus subtilis [6]) | MIC (Salmonella typhimurium; Salmonella enterica subsp. enterica serovar Typhimurium)
1 | CN[C@H](CC(C)C)C(=O)N[C@H]1C(=O)N[C@@H](CC(N)=O)C(=O)N[C@H]2C(=O)N[C@H]3C(=O)N[C@H](C(=O)N[C@H](C(=O)O)c4cc(O)cc(O)c4-c4cc3ccc4O)[C@H](O)c3ccc(c(Cl)c3)Oc3cc2cc(c3O[C@@H]2O[C@H](CO)[C@@H](O)[C@H](O)[C@H]2O[C@H]2C[C@](C)(N)[C@H](O)[C@H](C)O2)Oc2ccc(cc2Cl)[C@H]1O [VANCOMYCIN] | 0.25 µg/mL (≈ 0.173 µM) | 0.25 µg/mL (≈ 0.173 µM) | 0.25 µg/mL (≈ 0.173 µM) |  |  |  |  |  | 
2 | Oc1ccc2c(c1)OC[C@H]1c3cc4c(cc3O[C@@H]21)OCO4 [MAACKIAIN] |  |  |  | 128 µg/mL (≈ 450 µM) | 128 µg/mL (≈ 450 µM) | inactive | inactive | inactive | 
3 | GENTAMICIN |  |  |  |  | 2 µg/mL |  |  |  | 0.25 µg/mL
4 | C=C(C)[C@@H]1Cc2c(cc(O)c3c2O[C@H]2COc4cc(OC)c(OC)cc4[C@H]2C3=O)O1 |  |  |  | 128 µg/mL (≈ 312 µM) | 128 µg/mL (≈ 312 µM) | inactive | inactive | inactive | 
5 | CC(C)=CCc1c2c(c(O)c3c(=O)c(-c4ccc(O)cc4O)coc13)C=CC(C)(C)O2 | 2 µg/mL (≈ 4.76 µM) | 2 µg/mL (≈ 4.76 µM) | 2 µg/mL (≈ 4.76 µM) | 128 µg/mL (≈ 304 µM) | 128 µg/mL (≈ 304 µM) |  |  |  | 
6 | CC(C)=CCC1=C(O)c2c(occ(-c3ccc(O)cc3O)c2=O)C(CC=C(C)C)(CC=C(C)C)C1=O | 2 µg/mL (≈ 4.08 µM) | 2 µg/mL (≈ 4.08 µM) | 2 µg/mL (≈ 4.08 µM) | 128 µg/mL (≈ 261 µM) | 128 µg/mL (≈ 261 µM) |  |  |  | 
7 | COc1cc(OC)c(-c2coc3cc4c(c(O)c3c2=O)C=CC(C)(C)O4)cc1OC |  |  |  | 128 µg/mL (≈ 312 µM) | 128 µg/mL (≈ 312 µM) | inactive | inactive | inactive | 
8 | CC(C)=CCOc1ccc(-c2coc3cc4c(c(O)c3c2=O)C=CC(C)(C)O4)c(O)c1 |  |  |  | 128 µg/mL (≈ 304 µM) | 128 µg/mL (≈ 304 µM) | inactive | inactive | inactive | 
9 | CC(C)=CCOc1ccc(-c2coc3cc4c(c(O)c3c2=O)C=CC(C)(C)O4)cc1 |  |  |  | 128 µg/mL (≈ 316 µM) | 128 µg/mL (≈ 316 µM) | inactive | inactive | inactive | 
10 | CC(C)=CCc1c2c(c(O)c3c(=O)c(-c4ccc(O)cc4)coc13)C=CC(C)(C)O2 [WARANGALONE] | 2 µg/mL (≈ 4.94 µM) | 2 µg/mL (≈ 4.94 µM) | 4 µg/mL (≈ 9.89 µM) | 128 µg/mL (≈ 316 µM) | 128 µg/mL (≈ 316 µM) |  |  |  | 
11 | CC(C)=CCc1c2c(c3occ(-c4ccc(O)cc4O)c(=O)c3c1O)C=CC(C)(C)O2 | 2 µg/mL (≈ 4.76 µM) | 2 µg/mL (≈ 4.76 µM) | 2 µg/mL (≈ 4.76 µM) | 128 µg/mL (≈ 304 µM) | 128 µg/mL (≈ 304 µM) |  |  |  | 
12 | CC(C)=CCc1c2c(c(O)c3c(=O)c(-c4ccc(O)c(O)c4)coc13)C=CC(C)(C)O2 [AURICULASIN] | 8 µg/mL (≈ 19 µM) | 4 µg/mL (≈ 9.51 µM) | 4 µg/mL (≈ 9.51 µM) | 128 µg/mL (≈ 304 µM) | 128 µg/mL (≈ 304 µM) |  |  |  | 
